Measured values published in ChEMBL document CHEMBL3997803, “Accepting the Invitation to Open Innovation in Malaria Drug Discovery: Synthesis, Biological Evaluation, and Investigation on the Structure-Activity Relationships of Benzo[b]thiophene-2-carboxamides as Antimalarial Agents” (J Med Chem, 2017).
pEC50, pIC50: −log10 of the molar value. Active and inactive are the calls of the source. The rule behind the calls is not given here.

What was measured:
[1] = test system: Plasmodium falciparum; experiment: Anti-parasitic activity against CQ-sensitive Plasmodium falciparum D10 assessed as growth inhibition by measuring increase in LDH release after 72 hrs by spectrophotometric method; assay type: functional; settings: D10, 72 h
How it was run: (§1)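 Asynchronous cultures (parasitemia 1–1.5%, 1% final hematocrit, human A+ RBCs) in RPMI 1640 with 1% AlbuMax, 0.01% hypoxanthine, 20 mM HEPES, 2 mM glutamine. Serial dilutions from DMSO stocks (final DMSO <1%). IC50 as mean ± SD of ≥3 experiments in duplicate.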

[2] = test system: Plasmodium falciparum; experiment: Anti-parasitic activity against CQ-resistant Plasmodium falciparum W2 assessed as growth inhibition by measuring increase in LDH release after 72 hrs by spectrophotometric method; assay type: functional; settings: W2, 72 h; how it was run: as §1
[3] = test system: HMEC-1; experiment: Antiproliferative activity against SV40 large T-antigen 38 immortalized HMEC1 cells after 72 hrs by MTT assay; assay type: cell-based; settings: Homo sapiens, HMEC-1, 72 h
How it was run: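 HMEC-1 cells (SV40 large T-antigen immortalized) grown in MCDB 131 with 10% fetal calf serum, 10 ng/mL EGF, 1 μg/mL hydrocortisone, 2 mM glutamine, penicillin/streptomycin, 20 mM Hepes. Treated with serial dilutions for 72 h; proliferation read by MTT. IC50 = dose inhibiting growth 50%; mean and SD of at least three experiments in duplicate.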

[4] = Selectivity index, ratio of IC50 for SV40 large T-antigen 38 immortalized HMEC1 cells to IC50 for CQ-sensitive Plasmodium falciparum D10; assay type: toxicity; settings: human, read-out: Ratio IC50
[5] = Selectivity index, ratio of IC50 for SV40 large T-antigen 38 immortalized HMEC1 cells to IC50 for CQ-resistant Plasmodium falciparum W2; assay type: toxicity; settings: human, read-out: Ratio IC50
[6] = Stability of the compound in RPMI 1640 medium at 1 uM up to 24 hrs by HPLC-MS/MS method; assay type: physicochemical
[7] = Half-life in human liver microsomes at 1 uM in presence of NADPH by HPLC-MS/MS method; assay type: ADME, microsome
[8] = test system: Escherichia coli; experiment: Inhibition of Escherichia coli ClpB ATP hydrolysis activity at 2 uM after 15 mins by spectrophotometric method
How it was run: (§2)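 E. coli ClpB (concentration as monomer) assayed at 37 °C in 100 mM Tris/HCl pH 8, 1 mM DTT, 1 mM EDTA, 10 mM MgCl2. Reaction started by adding ClpB to buffer holding compound (DMSO stock diluted in buffer) and 4 mM ATP. Inorganic phosphate released from ATP quantified; matching DMSO amounts as controls.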

[9] = Inhibition of recombinant histidine-tagged Plasmodium falciparum choline kinase expressed in Escherichia coli using choline as substrate after 30 mins by HTRF method
[10] = test system: Plasmodium falciparum; experiment: Antiparasitic activity against Plasmodium falciparum 3D7 infected in erythrocytes after 72 hrs by SYBR Green 1 dye-based assay; assay type: functional, cell-based; settings: 3D7, 72 h
[11] = test system: Escherichia coli; experiment: Inhibition of Escherichia coli ClpB ATP hydrolysis activity at 1.5 uM after 15 mins by spectrophotometric method; how it was run: as §2
[12] = test system: Escherichia coli; experiment: Inhibition of Escherichia coli ClpB ATP hydrolysis activity at 1.5 uM preincubated for 21 mins followed by ATP addition by spectrophotometric method
How it was run: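 E. coli ClpB ATPase in 100 mM Tris/HCl pH 8, 1 mM DTT, 1 mM EDTA, 10 mM MgCl2, 37 °C. ClpB and compound (DMSO stock diluted in buffer) combined first; reaction started by adding ATP. ATP hydrolysis followed as inorganic phosphate generated; equivalent DMSO amounts served as controls.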

[13] = test system: Escherichia coli; experiment: Inhibition of Escherichia coli ClpB ATP hydrolysis activity at 1.7 uM after 15 mins by spectrophotometric method; how it was run: as §2

| Compound | pIC50 [1] | pIC50 [2] | other results |
| --- | --- | --- | --- |
| CCN(CC)C(=O)c1sc2ccccc2c1Cl | < 4.82 | < 4.82 | – |
| CCc1c(C(=O)N2C[C@@H](C)O[C@@H](C)C2)sc2ccccc12 | 6.17 | 5.64 | – |
| C[C@@H]1CN(C(=O)c2cc3ccccc3s2)C[C@H](C)O1 | 5.74 | 5.07 | – |
| C[C@@H]1CN(C(=O)c2sc3ccccc3c2N)C[C@H](C)O1 | 5.06 | < 4.82 | – |
| C[C@@H]1CN(C(=O)c2cc3ccccc3[nH]2)C[C@H](C)O1 | < 4.82 | < 4.82 | – |
| C[C@@H]1CN(C(=O)c2nc3ccccc3s2)C[C@H](C)O1 | 5.01 | < 4.82 | – |
| C[C@@H]1CN(C(=O)c2sc3c(Cl)c(Cl)ccc3c2Cl)C[C@H](C)O1 | 5.65 | 5.13 | – |
| O=C(Nc1ccccn1)c1sc2ccccc2c1Cl | < 4.82 | < 4.82 | – |
| CCN(CC)CCCC(C)Nc1ccnc2cc(Cl)ccc12 (stereo unspecified) [CHLOROQUINE] | – | – | pIC50 [3]: < 4.00 |
| O=C(NC12CC3CC(CC(C3)C1)C2)c1sc2ccccc2c1Cl | < 4.82 | < 4.82 | – |
| CC1CN(C(=O)c2cc3ccccc3o2)CC(C)N1 (stereo unspecified) | < 4.82 | < 4.82 | – |
| Cc1ccc2c(Cl)c(C(=O)N3C[C@@H](C)O[C@@H](C)C3)sc2c1 | 7.07 | 6.22 | pIC50 [3]: 3.70; selectivity ratio [4]: 250 to 5000; selectivity ratio [5]: 250 to 5000 |
| O=C(c1sc2ccccc2c1Cl)N1CCOCC1 | < 4.82 | < 4.82 | – |
| O=C(c1sc2ccccc2c1Cl)N1CCCCC1 | < 4.82 | < 4.82 | – |
| C[C@@H]1CN(C(=O)c2sc3ccccc3c2Cl)C[C@@H](C)O1 | 6.19 | 5.57 | pIC50 [3]: 3.81; selectivity ratio [4]: 250 to 5000; selectivity ratio [5]: 250 to 5000 |
| CC1CN(C(=O)c2cc3ccccc3[nH]2)CC(C)N1 (stereo unspecified) | < 4.82 | < 4.82 | – |
| CC1CN(C(=O)c2sc3ccccc3c2Cl)CC(C)O1 (stereo unspecified) | – | 6.59 | – |
| C[C@@H]1CN(C(=O)c2sc3cc(Cl)ccc3c2Cl)C[C@H](C)O1 | 6.39 | 5.68 | – |
| C[C@@H]1CN(C(=O)c2cc3ccccc3o2)C[C@H](C)O1 | < 4.82 | < 4.82 | – |

| Compound | pIC50 [1] | pIC50 [2] | other results |
| --- | --- | --- | --- |
| CN1CCN(C(=O)c2cc3ccccc3s2)CC1 | < 4.82 | < 4.82 | – |
| C[C@@H]1CN(C(=O)c2sc3ccccc3c2O)C[C@H](C)O1 | < 4.82 | < 4.82 | – |
| C[C@@H]1CN(C(=O)c2sc3cc(F)ccc3c2Cl)C[C@H](C)O1 | 7.13 | 6.34 | Stability [6]: Stable |
| C[C@@H]1CN(C(=O)c2cc3ccccc3s2)C[C@H](C)N1 | < 4.82 | < 4.82 | – |
| C[C@@H]1CN(C(=O)c2sc3ccccc3c2OCc2ccc(Cl)cc2)C[C@H](C)O1 | 6.73 | 6.14 | pIC50 [3]: 4.32; selectivity ratio [4]: 250 to 5000; selectivity ratio [5]: 250 to 5000 |
| CC1CC(C)CN(C(=O)c2sc3ccccc3c2Cl)C1 (stereo unspecified) | 7.00 | 6.34 | pIC50 [3]: 3.83; selectivity ratio [4]: 250 to 5000; selectivity ratio [5]: 250 to 5000 |
| O=C(c1cc2ccccc2s1)N1CCOCC1 | < 4.82 | < 4.82 | – |
| O=C(Nc1ccccc1)c1sc2ccccc2c1Cl | < 4.82 | < 4.82 | – |
| C[C@@H]1CN(C(=O)c2sc3ccccc3c2Cl)C[C@H](C)O1 | 7.43 | 6.74 | pIC50 [3]: 3.71; half-life at 1 µM [7]: 40 min; Stability [6]: Stable; inhibition [8]: inactive; selectivity ratio [4]: 250 to 5000; selectivity ratio [5]: 250 to 5000; pIC50 [9]: 5.20; pEC50 [10]: 6.52 |
| COc1c(C(=O)N2C[C@@H](C)O[C@@H](C)C2)sc2ccccc12 | 6.37 | 5.76 | – |
| CC(=O)N1CCN(C(=O)c2cc3ccccc3s2)CC1 | 4.96 | 5.11 | – |
| C[C@@H]1CN(C(=O)c2sc3ccccc3c2OCc2ccc(F)c(F)c2)C[C@H](C)O1 | 6.85 | 6.13 | pIC50 [3]: 4.01; selectivity ratio [4]: 250 to 5000; selectivity ratio [5]: 250 to 5000 |
| C[C@@H]1CN(C(=O)c2sc3ccccc3c2OCc2ccccc2)C[C@H](C)O1 | 7.42 | 6.85 | pIC50 [3]: 4.14; half-life at 1 µM [7]: 2.1 min; inhibition [11]: inactive; inhibition [12]: inactive; selectivity ratio [4]: 250 to 5000; selectivity ratio [5]: 250 to 5000 |
| C[C@@H]1CN(C(=O)c2sc3ccccc3c2NCc2ccccc2)C[C@H](C)O1 | 5.58 | 5.01 | – |
| Cc1c(C(=O)N2C[C@@H](C)O[C@@H](C)C2)sc2ccccc12 | 6.65 | 6.12 | pIC50 [3]: 3.85; half-life at 1 µM [7]: 44 min; inhibition [13]: inactive; selectivity ratio [4]: 250 to 5000; selectivity ratio [5]: 250 to 5000 |
| CC1CN(C(=O)c2sc3ccccc3c2Cl)CC(C)N1 (stereo unspecified) | 5.31 | 4.83 | – |
| COc1ccc(COc2c(C(=O)N3C[C@@H](C)O[C@@H](C)C3)sc3ccccc23)cc1 | 6.84 | 6.06 | pIC50 [3]: 4.08; selectivity ratio [4]: 250 to 5000; selectivity ratio [5]: 250 to 5000 |
| O=C(Nc1ccncc1)c1sc2ccccc2c1Cl | < 4.82 | < 4.82 | Stability [6]: Stable |
